Screening data: PubChem BioAssay, The Scripps Research Institute Molecular Screening Center
A selection: hits, their analogues and other compounds. The true share with any hit is near 4.6%.
OX1R antag-1: OX1R (human) antagonism; actives 1.8% (n = 330,000); inhibition, % at 6.6 µM; OX1R-expressing cells, FRET antagonist read-out; O43613; in the data active means inhibition mostly above about 38%, no sharp cut-off; inactive means mostly below about 40%;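 further: 0% = agonist challenge alone and 100% = reference antagonist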
Target sequence (O43613 whole entry, looked up): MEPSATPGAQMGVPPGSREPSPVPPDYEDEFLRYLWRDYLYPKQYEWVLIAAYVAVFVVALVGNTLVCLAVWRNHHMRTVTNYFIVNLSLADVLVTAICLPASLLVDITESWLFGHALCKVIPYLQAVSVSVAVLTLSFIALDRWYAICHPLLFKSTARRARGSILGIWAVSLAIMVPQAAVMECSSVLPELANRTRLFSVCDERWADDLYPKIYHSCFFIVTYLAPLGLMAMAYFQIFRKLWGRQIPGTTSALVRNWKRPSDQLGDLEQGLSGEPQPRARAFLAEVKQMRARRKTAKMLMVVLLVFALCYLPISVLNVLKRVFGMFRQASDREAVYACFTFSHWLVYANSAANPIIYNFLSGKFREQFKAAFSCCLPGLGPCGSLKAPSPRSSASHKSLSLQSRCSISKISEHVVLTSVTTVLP
OX1R antag-2: blocks the human orexin 1 receptor | actives 0.43% (n = 330,000) | AID 434989 | inhibition, % at 5 µM | O43613 | CHO/OX1R cells, Fluo-8 calcium fluorescence, orexin A;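 active means inhibition above its plate's threshold, mean inhibition of all tested compounds on the plate plus 3 SD, cut at about 37% in these data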;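 further: 0% = orexin A challenge wells and 100% = SB-334867-A antagonist wells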
GPR7 antagonist: antagonists of human GPR7 (neuropeptides B/W receptor 1). actives 1.1% (n = 290,000). GPR7-expressing cells, fluorescence antagonist assay. inhibition, % at 4.4 µM. P48145; in the data active means inhibition above about 16%, passing the limit was not always enough;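 further: cells stimulated with the agonist NPW; 0% = agonist with vehicle and 100% = vehicle without agonist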
TAAR1 antagonist: antagonists of human TAAR1. Q96RJ0. CHO RD-HGA16 TAAR1, Fluo-8 calcium fluorescence, antagonist. inhibition, % at 3 µM. actives 1.5% (n = 360,000). AID 624466;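 active means inhibition above a per-plate cutoff, the mean inhibition of test compounds on that plate plus 3 SD, cut at about 49% in these data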;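 further: 0% = DMSO plus EC80 beta-PEA response and 100% = DMSO alone without agonist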
Target sequence (Q96RJ0 whole entry, looked up): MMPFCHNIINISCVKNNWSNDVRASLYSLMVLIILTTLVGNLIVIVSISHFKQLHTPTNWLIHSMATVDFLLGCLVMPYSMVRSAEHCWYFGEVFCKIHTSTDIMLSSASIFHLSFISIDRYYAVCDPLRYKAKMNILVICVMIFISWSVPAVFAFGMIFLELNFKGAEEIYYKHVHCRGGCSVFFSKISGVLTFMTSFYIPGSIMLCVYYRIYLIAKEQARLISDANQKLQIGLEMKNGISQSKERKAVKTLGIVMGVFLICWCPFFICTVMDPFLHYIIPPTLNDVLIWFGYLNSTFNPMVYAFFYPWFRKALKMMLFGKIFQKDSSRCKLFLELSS
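Material: RD-HGA16 CHO cells with stable hTAAR1 and Gα16; Dosing: single nominal final test compound concentration of 3 µM; Schedule: seeding 17-24 h prior, 75-min 37 °C, 30-min RT dye loading; Detection: kinetic Fluo-8 calcium fluorescence measurement; Measure: % inhibition from peak post-agonist over basal fluorescence ratio; Benchmarks: vehicle and agonist controls.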
TAAR1 agonist: human TAAR1 agonism | Q96RJ0 | CHO RD-HGA16 TAAR1, Fluo-8 calcium fluorescence; vehicle wells 0%, saturating PEA agonist 100% | activation, % at 3 µM | actives 0.99% (n = 360,000);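 active means activation above the mean activation of all test compounds in the run plus 3 SD, cut at about 38% in these data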
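Signal – calcium-sensitive Fluo-8 signal, excitation 470-495, emission 515-575 nm · System – RD-HGA16 (CHO) cells co-expressing Gα16 and hTAAR1 · Incubation – 17-24 h seeding, 75 min 37 °C dye, 30 min RT · Compound dosing – 3 µM single concentration · Repeats – no replicates (n 1)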
CHO parental Ca: signal in parental CHO cells, OX1R antagonist counter-screen | parental CHO-K1, ATP-induced calcium, Fluo-8 fluorescence | inhibition, % at 5.6 µM | actives 0.63% (n = 330,000);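 active means inhibition above that plate's mean sample inhibition plus 3 SD, cut at about 26% in these data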;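 further: 0% = ATP-challenged DMSO wells and 100% = DMSO wells without ATP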
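Assay system: parental CHO cells; Read-out basis: percent inhibition of ATP-evoked calcium rise, normalized to controls; Benchmarks: ATP and no-ATP DMSO wells; Compound dosing: single nominal dose of 5.6 µM per compound; Signal: Fluo-8 calcium dye fluorescence; Also added: ATP as calcium-mobilizing challenge; Repeats: singlicate.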
The depositor's hits bear a star; nt = no result shown.

SMILES | OX1R antag-1 | OX1R antag-2 | GPR7 antagonist | TAAR1 antagonist | TAAR1 agonist | CHO parental Ca
CCOc1ccc(NC(=S)C(C#N)=C2N(C)c3ccccc3N2C)cc1 | 28 | -18 | -5 | 7 | 4 | -16
CCCCNC(=O)c1ccc(N2CCOCC2)c(NS(=O)(=O)c2ccc(OC)cc2)c1 | 10 | -21 | -14 | -2 | 3 | -10
O=S1(=O)N[C@H](Cc2ccccc2)COc2cccc(N3CCCCC3)c21 | nt | nt | nt | 14 | 1 | nt
COC(=O)[C@@]12C[C@@H](CC(=O)N3CCN(C(=O)C4CC4)CC3)C(=O)N(Cc3cccc4ccccc34)C1=CCC(C)(C)C2 | nt | nt | nt | -2 | 9 | nt
O=C1c2cc(Cl)ccc2OC2(CCNCC2)C12CC(c1ccccc1)=NO2 (stereo unspecified) | 32 | -2 | nt | 39 | 43* | 3
O=C1c2ccccc2C(=O)N1Cc1cc(-c2ccc(Cl)cc2)no1 | 5 | -10 | -6 | 49* | 9 | -6
COC(=O)C1=C(C)N(Cc2ccc(C(F)(F)F)cc2)C(=NCC2CC2)NC1c1cccc(Cl)c1 (stereo unspecified) | nt | nt | nt | 39 | 25 | nt
O=C(NCCN1CCc2ccccc2C1)C1CCN(S(=O)(=O)N2CCC3(CC2)OCCO3)CC1 | 31 | -15 | -8 | -9 | 16 | -11
CC(=NNc1nc2ccccc2s1)c1ccncn1 | nt | nt | nt | 64* | 34 | nt
O=C(CSc1ccc2ccccc2n1)N1CCC(c2noc3ccc(F)cc23)CC1 | 55* | 3 | -5 | 31 | 8 | -10
O=C(CSc1nnc(Cc2csc(Nc3cccc(Cl)c3)n2)o1)N1CCc2ccccc21 | 61 | 8 | 0 | 51* | 1 | -3
CC1CCCC(NC(=O)COC(=O)c2ccc([N+](=O)[O-])s2)C1C (stereo unspecified) | 44* | 12 | nt | -7 | 4 | 2
O=C(NC1CCCCC1)C(c1ccccc1)n1c(=O)c(-c2cc3ccccc3[nH]2)nc2ccccc21 (stereo unspecified) | nt | nt | nt | -23 | 0 | nt
Cc1sc2ncnc(N/N=C/c3cccc(O)c3)c2c1C | 9 | -8 | -9 | -3 | 9 | -8
O=S(=O)(c1ccc(C(F)(F)F)cc1)N1CCCc2nc(-c3ccccc3)ccc21 | nt | nt | nt | -14 | 3 | nt
CCCCC(c1nc2ccccc2[nH]1)n1c(=O)c(-c2ccccc2)nc2cc(C)c(C)cc21 (stereo unspecified) | nt | nt | nt | -16 | -1 | nt
CN1CCN(C(=O)c2cc([N+](=O)[O-])cc([N+](=O)[O-])c2)CC1 | 63* | -12 | -7 | -8 | 1 | 10
Cc1ccccc1C(=O)Oc1ccc(-c2csnn2)cc1 | 20 | -3 | -4 | 22 | 1 | 5
Cc1ccc(Oc2nc3c(c(=O)n(Cc4ccccc4F)c(=O)n3C)n2C)cc1 | 1 | -6 | -2 | 50* | 20 | -12
Cc1ccsc1C(=O)N1CCC1(C)C(=O)NCC(C)(C)C (stereo unspecified) | nt | nt | nt | -5 | 1 | nt
O=C(COC(=O)c1c2c(nc3ccccc13)/C(=C/c1cccc([N+](=O)[O-])c1)CCC2)NC1CCS(=O)(=O)C1 (stereo unspecified) | 30 | 15 | 8 | 51* | 11 | 10
O=S(=O)(CCN1CCCCC1)CCS(=O)(=O)CCN1CCCCC1 | nt | nt | nt | -16 | 1 | nt
NC(Cc1ccc(C(F)(F)F)cc1)c1csc(Nc2ccc(C(=O)c3ccccc3)cc2)n1 (stereo unspecified) | nt | nt | nt | 27 | 36 | nt
C[C@@H]1CNC(=O)c2c(C(=O)Nc3ccc(CNC(=O)OC(C)(C)C)cc3)ncn21 | nt | nt | nt | 50* | 13 | nt
O=C1OC(C(Cl)(Cl)Cl)Nc2ccccc21 (stereo unspecified) | nt | nt | nt | -4 | 0 | nt
SMILES | OX1R antag-1 | OX1R antag-2 | GPR7 antagonist | TAAR1 antagonist | TAAR1 agonist | CHO parental Ca
CCS(=O)(=O)N1Cc2cc(C(=O)NCC3CC3)nc(-c3cccc(-c4cccnc4)c3)c2[C@@H]1CCO | nt | nt | nt | -10 | 9 | nt
O=C(Nc1ccc(Cl)c(S(=O)(=O)N2CCOCC2)c1)c1cccs1 | 5 | -8 | nt | 17 | 9 | -11
COc1cc(NC(=O)c2cc3cccc(OC)c3o2)cc(C(=O)Nc2cccc(C(F)(F)F)c2)c1 | 12 | 24 | nt | 87* | 21 | 42*
O=C(CC1Oc2ccccc2NC1=O)NCCc1ccccc1 (stereo unspecified) | 10 | -15 | -14 | 16 | 66* | -2
O=S(=O)(NCc1cc(-c2ccc(Cl)cc2)no1)c1ccc(Cl)cc1 | 20 | 51* | -12 | 7 | 8 | 93*
O=C1c2c(-c3ccc(Br)cc3)noc2CCN1Cc1cn(-c2ccc(Cl)cc2)nn1 | nt | nt | nt | -26 | 6 | nt
Fc1cccc2sc(Nc3nnc(-c4ccco4)o3)nc12 | 44 | 29 | 1 | 3 | 4 | 41*
COc1cccc(CNc2cccc3cccnc23)c1O | 54* | -17 | -7 | 6 | 10 | 13
NS(=O)(=O)c1ccc(CCNC(=O)c2ccc([N+](=O)[O-])s2)cc1 | 66* | 0 | 11 | 14 | 1 | 22
CCOC(=O)C1CSCCS(=O)(=O)N1Cc1ccc(C)cc1 (stereo unspecified) | nt | nt | nt | -10 | 2 | nt
Fc1ccccc1CNC(=S)NC1CCCCC1 | nt | nt | -13 | -34 | 2 | nt
CCOC(=O)c1nn(-c2sc(C(=O)OC)c(C)c2C(=O)OC)cc1O | 4 | -5 | 19* | 5 | 12 | -4
CCOC(=O)C1(C)CCN1C(=O)c1cc(C)oc1C (stereo unspecified) | nt | nt | nt | -21 | 1 | nt
NC(=O)c1nsc(C(=O)N(c2ccccc2)C(C(=O)NC2CCCC2)c2ccc3ncccc3c2)c1N (stereo unspecified) | 17 | -4 | -14 | 51* | 8 | -7
CCN1C(=O)N(C(C)=O)[C@@H]2C[C@H](C(=O)N3CCCC3)[C@H](C)[C@H](c3ccccc3)C[C@@H]21 | nt | nt | nt | -2 | 1 | nt
O=C(NCCc1ccccc1)c1noc2c1CCc1ccccc1-2 | 29 | -24 | -7 | 67* | 31 | -18
CC(=O)c1ccc(Nc2nc(C(N)Cc3ccc(C(F)(F)F)cc3)cs2)cc1 (stereo unspecified) | nt | nt | nt | 36 | 52* | nt
C[C@H](O)[C@@H]1C(=O)N2CCc3c([nH]c4ccccc34)[C@@H]2C[C@@H]1N(C)C(=O)Nc1ccc(Br)cc1 | nt | nt | nt | 8 | 3 | nt
CSc1nnc(-c2cccn(Cc3ccccc3)c2=O)o1 | 27 | -22 | -8 | -5 | 3 | -16
O=C(COC(=O)c1ccc([N+](=O)[O-])o1)NCCc1ccccc1 | 32* | 6 | nt | -7 | 17 | -5
Cc1cc(C(=O)N/N=C\c2ccc(COc3ccc([N+](=O)[O-])cc3)o2)ccc1[N+](=O)[O-] | 24 | 4 | -5 | 54* | 14 | -1
c1csc(-c2cn3ccc4ccccc4c3n2)c1 | 74* | -4 | -3 | 20 | 0 | -13
CNc1cncc(-c2ccc(OC)c(OC)c2)n1 | nt | nt | nt | -12 | 0 | nt
C=Cc1ccc(Cn2c(C)c(C(=O)NCc3cccc(C)c3)sc2=O)cc1 | nt | nt | nt | 35 | -1 | nt
CCOc1ccc(N(C(=O)c2snc(C(N)=O)c2N)C(CC)C(=O)NC2CCCC2)cc1 (stereo unspecified) | 7 | 1 | -8 | -2 | -4 | -6
